MDM2 E3 inh = MDM2-luciferase reporter signal enhancers, primary screen, MDM2 E3 ligase inhibitor project, cell-based, luminescence, 1536-well. E3 ubiquitin-protein ligase Mdm2 (Homo sapiens), Q00987. cell-based MDM2 ubiquitination luciferase reporter, 2 h; 0 = plate control, 100 = twice control, blank-subtracted. signal enhancement, % at 5 µM. actives 0.11% (n = 210,000). AID 1230, 2008;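 active means signal enhancement of 30% or more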;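 further: luminescence tracks abundance of the self-degrading MDM2-luciferase fusion protein; higher signal means inhibition of MDM2 E3 ligase activity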
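Assay system: stable mammalian line carrying autodegrading MDM2–luciferase fusion reporter; amount: 2000 cells seeded into each well; buffer or medium: DMEM; benchmarks: plate control and blank wells; signal: luciferase luminescence; timing: 2 h compound exposure at 37 °C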
ROMK mod = ROMK potassium channel modulators, primary screen, cell-based, thallium flux, MLSMR library. ATP-sensitive inward rectifier potassium channel 1 (Homo sapiens), P48048. Tet-inducible ROMK, thallium flux fluorescence; actives lie on both sides. B-score at 10 µM. actives 2% (n = 130,000). AID 1918, 2009;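 active means signal ratio slope over the read window, or its plate-corrected B-score, at least 3 SD from the plate mean, either direction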;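 further: B-score of the F/F0 ratio slope over 7 to 12 s after thallium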
KCC2 mod = KCC2 cotransporter modulators, thallium flux, primary screen, cell-based, HEK293 KCC2, FluoZin-2 fluorescence, MLSMR | Solute carrier family 12 member 5 (Homo sapiens), Q9H2X9 | KCC2 cells, thallium flux FluoZin-2 fluorescence | B-score of Tl+ flux slope (higher = more flux/activation; lower = inhibition) at 10 µM | actives 2.2% (n = 190,000);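 active means thallium flux slope and its plate-corrected score both differing from the plate sample mean at a set confidence after two filtering rounds, in either direction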;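 further: slope of fluorescence scaled to starting intensity during 10 to 20 s after thallium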
PKD1 kinase inh = inhibitors of human PKD1 kinase, biochemical, fluorescence polarization | Serine/threonine-protein kinase D1 (Homo sapiens), Q15139 | PKD1 kinase fluorescence polarization assay | inhibition, % (no concentration beside the values) | actives 0.056% (n = 200,000) | AID 797, 2007; in the data active means inhibition above about 50%
Target sequence (Q15139 whole entry, looked up): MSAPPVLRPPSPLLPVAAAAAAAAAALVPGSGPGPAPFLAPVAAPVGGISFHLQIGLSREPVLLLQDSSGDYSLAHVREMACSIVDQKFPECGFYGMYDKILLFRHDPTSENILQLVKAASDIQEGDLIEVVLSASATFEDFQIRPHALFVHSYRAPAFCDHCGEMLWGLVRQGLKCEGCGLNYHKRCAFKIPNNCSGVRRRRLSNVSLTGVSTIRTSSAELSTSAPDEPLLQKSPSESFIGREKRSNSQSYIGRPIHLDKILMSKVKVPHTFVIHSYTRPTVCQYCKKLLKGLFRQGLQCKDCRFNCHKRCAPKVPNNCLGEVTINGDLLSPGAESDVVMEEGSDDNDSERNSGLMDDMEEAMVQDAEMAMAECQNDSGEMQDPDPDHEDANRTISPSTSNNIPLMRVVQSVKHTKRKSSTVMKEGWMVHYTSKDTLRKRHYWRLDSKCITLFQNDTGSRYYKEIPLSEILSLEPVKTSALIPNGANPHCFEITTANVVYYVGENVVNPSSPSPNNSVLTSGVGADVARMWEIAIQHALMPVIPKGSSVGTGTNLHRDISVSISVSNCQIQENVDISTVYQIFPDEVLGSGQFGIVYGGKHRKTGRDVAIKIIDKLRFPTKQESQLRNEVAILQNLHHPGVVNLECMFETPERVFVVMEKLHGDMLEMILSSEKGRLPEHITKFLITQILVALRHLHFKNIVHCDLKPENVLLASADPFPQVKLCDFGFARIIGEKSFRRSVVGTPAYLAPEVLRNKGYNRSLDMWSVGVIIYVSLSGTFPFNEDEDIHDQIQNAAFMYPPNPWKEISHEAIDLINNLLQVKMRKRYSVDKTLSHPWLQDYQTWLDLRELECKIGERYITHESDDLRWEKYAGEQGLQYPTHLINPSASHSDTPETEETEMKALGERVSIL
Arbovirus inh = antivirals against arbovirus infection, primary screen, cell-based, full library, 10K replicate subset | actives 0.37% (n = 200,000) | arbovirus infection cell-based antiviral screen | inhibition, % at 10 µM; in the data active means inhibition above about 30%
m-calpain inh = inhibitors of pig calpain II, primary screen, biochemical, fluorogenic peptide substrate, 1536-well | purified calpain II, 30 min | inhibition, % at 16 µM | actives 0.37% (n = 220,000);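 active means inhibition above about 50%, limit read from the data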
KCC2 sec1 = KCC2 modulators in sodium-free buffer, confirmation, cell-based, HEK293 KCC2, thallium flux, secondary assay. normalised thallium flux (F/F0 slope) at 10 µM. FluoZin2 fluorescence; active compounds read high. actives 15% (n = 3,700). shares compounds with KCC2 mod. AID 1713, 2009;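 active means thallium flux slope above the same plate's solvent-only control mean plus 3 SD; inconclusive means the two replicate wells disagree; inactive means no significant difference from solvent-only control wells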
KCC2 bumet counter = thallium flux persisting under bumetanide in KCC2 cells, confirmation, counter-screen for KCC2 modulator project, cell-based, HEK293 KCC2, FluoZin2, secondary assay 3; shares compounds with KCC2 mod; HEK293-KCC2 + bumetanide/ouabain; active compounds read high; normalized thallium flux at 10 µM; actives 49% (n = 3,700); AID 1714, 2009;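 active means thallium entry rate above the same plate's blocked-transporter control wells by more than 3 SD; inconclusive means the two repeat wells disagree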;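 further: raw slope of fluorescence over initial fluorescence between 10 and 20 s after thallium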
KCC2 sec2 = KCC2 modulators without ouabain present, confirmation, cell-based, HEK293 KCC2, thallium flux, FluoZin2, secondary assay 2. AID 1715, 2009. thallium flux FluoZin2 fluorescence; actives lie on both sides; F/F0 rise rate, 10–20 s post-thallium. actives 23% (n = 3,700). normalized thallium flux at 10 µM. shares compounds with KCC2 mod;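 active means thallium flux slope more than 3 SD above or below the plate's solvent-only control mean, mostly below; inconclusive means the two repeat wells disagreed; inactive means no significant shift from solvent-only controls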
HEK293 Tl flux = thallium flux modulation in parental HEK cells, confirmation, counter-screen for KCC2 modulator project, cell-based, counterscreen 1; actives 46% (n = 3,700); thallium flux rate (normalised fluorescence) at 10 µM; HEK293 parental cells, thallium flux FluoZin2, ouabain; baseline-ratio fluorescence slope, 10–20 s after thallium; shares compounds with KCC2 mod;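 active means thallium flux rate significantly above the same plate's solvent-only control wells, beyond their mean plus 3 SD; inconclusive means the two replicate wells gave conflicting results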
KCC2 ouabain = KCC2 inhibitors and activators, ouabain retest, confirmation, HEK-KCC2 cells. shares compounds with KCC2 mod. HEK293-KCC2, thallium flux FluoZin2 fluorescence; bidirectional: low = inhibitor, high = activator. raw Tl+ flux slope (below DMSO = inhibition, above = activation) at 10 µM. actives 48% (n = 3,700);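 active means thallium flux slope beyond 3 SD from same-plate DMSO control mean in most replicates, usually higher, sometimes lower; inconclusive means repeat tests gave conflicting results; inactive means no significant difference from controls in most replicates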;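 further: slope of initial-normalized fluorescence between seconds 10 and 20 after thallium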
HEK293 Tl flux2 = native HEK Tl+ uptake effects, second counter-screen – HEK cells, counterscreen 2, counter-screen for KCC2 modulator project, confirmation; actives 33% (n = 3,700); thallium flux slope at 10 µM; HEK293 parental, thallium flux FluoZin-2 fluorescence slope; shares compounds with KCC2 mod;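 active means thallium flux slope above the same plate's solvent-control mean plus 3 SD in both duplicate wells; inconclusive means duplicate wells that disagreed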;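 further: run without ouabain in cells lacking the KCC2 cotransporter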
Each line names hits and unclear results; the compound was inactive in the other large screens (follow-up assays come after a bar, where shown). An excerpt weighted towards active compounds, which were near 3.7% of everything screened.

COc1ccc(-c2[nH]ncc2/C=N/NC(=O)c2cccc([N+](=O)[O-])c2)cc1OC	none
CC(=O)N1CCN(C(=S)c2cccc([N+](=O)[O-])c2)CC1	none (no result: MDM2 E3 inh)
NNC(=S)Nc1ccccc1Cl	none
Cc1cc(CC(C)C)n(-c2nc3ccccc3c(=O)n2OCC(=O)N(C)C)n1	KCC2 mod 10 | KCC2 sec1 inactive | KCC2 bumet counter 0.026 | KCC2 sec2 inactive | HEK293 Tl flux 0.024 | KCC2 ouabain 0.032 | HEK293 Tl flux2 0.017
CC(OC(=O)C1=Cc2ccccc2OC1)C(=O)NCc1ccco1 (stereo unspecified)	none
O=C(CSc1nnc(C2CC2)n1Cc1ccccc1)c1cc2ccccc2o1	KCC2 mod -3.84 | KCC2 sec1 inactive | KCC2 bumet counter inconclusive | KCC2 sec2 0.0239 | HEK293 Tl flux inactive | KCC2 ouabain inconclusive | HEK293 Tl flux2 inactive
CC1CCN(C(=O)COc2cccc3c2CCN(C)C3=O)CC1	none
CCOC(=O)C(C)Oc1cccc2c(=O)n(CC(=O)N3CCN(C(=O)OCC)CC3)ccc12 (stereo unspecified)	none (no result: ROMK mod)
COc1cc([N+](=O)[O-])cc(/C=N/NC(=O)Cn2nccc2C)c1O	none (no result: PKD1 kinase inh, Arbovirus inh)
CCOc1ccc(CCNC(=O)c2cc3sccc3n2C)cc1OCC	KCC2 mod 3.9 | KCC2 sec1 inactive | KCC2 bumet counter inactive | KCC2 sec2 inconclusive | HEK293 Tl flux inconclusive | KCC2 ouabain inactive | HEK293 Tl flux2 inactive
CC(=O)Nc1ccc(C(=O)N2CCCC2)cc1	KCC2 mod -4.5 (no result: MDM2 E3 inh, ROMK mod) | KCC2 sec1 inactive | KCC2 bumet counter inactive | KCC2 sec2 inactive | HEK293 Tl flux inactive | KCC2 ouabain inactive | HEK293 Tl flux2 inactive
CSC1=NCCN1C(=O)c1c(F)cccc1F	none (no result: ROMK mod)
COC(=O)Cc1cc(=O)[nH]c(/N=C(\N)Nc2ccc(C(C)C)cc2)n1	none
COc1ccc(C(=O)NC(=S)NNC(=O)c2ccc3ccccc3n2)cc1	KCC2 mod 57 (no result: ROMK mod, PKD1 kinase inh, Arbovirus inh) | KCC2 sec1 inconclusive | KCC2 bumet counter 0.072 | KCC2 sec2 inconclusive | HEK293 Tl flux 0.067 | KCC2 ouabain 0.063 | HEK293 Tl flux2 0.042
Cc1c(NC(=O)CSc2ncnc3ccccc23)c(=O)n(-c2ccccc2)n1C	none
COc1cc(OC)cc(C(=O)NC(=S)NNC(=O)[C@H]2C[C@@H]2c2ccccc2)c1	KCC2 mod 59 (no result: ROMK mod, PKD1 kinase inh, Arbovirus inh) | KCC2 sec1 0.023 | KCC2 bumet counter 0.078 | KCC2 sec2 0.043 | HEK293 Tl flux 0.033 | KCC2 ouabain 0.059 | HEK293 Tl flux2 0.016
C=CCn1c(SC(C)C#N)nc2sc(CC)cc2c1=O (stereo unspecified)	none
O=C(NC(=S)Nc1ccccc1N1CCOCC1)c1ccc([N+](=O)[O-])cc1	none
O=S(=O)(NC1CC1)c1ccc(S(=O)(=O)N(Cc2ccccn2)C2CC2)cc1	none (no result: PKD1 kinase inh, Arbovirus inh)
C/C(N)=C(/C#N)C(=O)CSc1nc2scc(-c3ccc(F)cc3)c2c(=O)n1C	none
C=CCNC(=O)/C(C#N)=C/c1ccc2c(c1)OCCO2	none
COc1ccc(S(=O)(=O)N2CCN(Cc3c[nH]c4ccccc34)CC2)cc1	none (no result: ROMK mod)
S=c1[nH]nc(COc2ccccc2)n1/N=C/c1ccc(Br)s1	KCC2 mod 50.5 | KCC2 sec1 inconclusive | KCC2 bumet counter 0.0774 | KCC2 sec2 inactive | HEK293 Tl flux 0.0217 | KCC2 ouabain 0.0269 | HEK293 Tl flux2 0.0255
COC(=O)c1ccc(Cn2c(O)c(N=NC(N)=S)c3ccccc32)o1	KCC2 mod 7.1 (no result: PKD1 kinase inh, Arbovirus inh) | KCC2 sec1 inconclusive | KCC2 bumet counter 0.03 | KCC2 sec2 inactive | HEK293 Tl flux 0.016 | KCC2 ouabain inactive | HEK293 Tl flux2 inconclusive
C/C(=N\NC(=O)c1ccc(Br)cc1)c1ccccc1	KCC2 mod 6 (no result: ROMK mod) | KCC2 sec1 inactive | KCC2 bumet counter 0.013 | KCC2 sec2 inactive | HEK293 Tl flux 0.015 | KCC2 ouabain inconclusive | HEK293 Tl flux2 inactive
Cc1ccc2c(c1)C1CN(C)CCC1N2C(=S)NC(=O)c1ccc(Cl)cc1Cl (stereo unspecified)	KCC2 mod 61 (no result: MDM2 E3 inh, ROMK mod, PKD1 kinase inh, Arbovirus inh) | KCC2 sec1 0.023 | KCC2 bumet counter 0.11 | KCC2 sec2 inactive | HEK293 Tl flux 0.032 | KCC2 ouabain 0.061 | HEK293 Tl flux2 0.013
CC(=O)Oc1ccc2c(c1)O/C(=C\c1ccncc1)C2=O	none (no result: ROMK mod, PKD1 kinase inh, Arbovirus inh)
S=C(NCc1ccco1)Nc1ccc(Br)cc1Cl	KCC2 mod 4 | KCC2 sec1 inactive | KCC2 bumet counter 0.011 | KCC2 sec2 inactive | HEK293 Tl flux 0.0093 | KCC2 ouabain inactive | HEK293 Tl flux2 inconclusive

High-throughput results (PubChem)
